Measurements reported in publication PMC9307089 (Journal of medicinal chemistry, 2021).
pIC50: −log10 of the molar value. Where two headings read alike, the source gives them in different places. Blank lines part the entries; values can stand above or below the compound they belong to. Numbered stars: 1 amine (or outer) side, 2 acyl side, 3 side chain; on linkers, the order of the positions; unused ones are H or OH. Square brackets hold non-standard residues; d marks the D form. Peptide text beside a SMILES is read from it. X1 = N=C(N)NCCC[C@H](N[*:1])C(=O)c1nc2ccc(C(=O)[*:2])cc2s1

Legend:
H596 lung cancer cells = assay: Pro-HGF-mediated growth of H596 cells in vitro; format: cell-based; conditions: pro-HGF 50 ng/ml; JNJ 500 nM, nafamostat […], ZFH7116 10 μM
thrombin = thrombin (Homo sapiens, UniProt P00734); assay: Chromogenic kinetic enzyme assay, thrombin; format: biochemical
[1] = Mouse pharmacokinetics, IP dosing; conditions: for duration of compound exposure (detectable compound) in plasma: monitored for 24 h
HGFA = target: T1, HGFA (Homo sapiens, UniProt Q04756); assay: Proteolytic processing of recombinant pro-HGF by HGFA; format: biochemical; conditions: pro-HGF 10 ng, HGFA 5 nM, one hour
T1 sequence (Q04756 373-655): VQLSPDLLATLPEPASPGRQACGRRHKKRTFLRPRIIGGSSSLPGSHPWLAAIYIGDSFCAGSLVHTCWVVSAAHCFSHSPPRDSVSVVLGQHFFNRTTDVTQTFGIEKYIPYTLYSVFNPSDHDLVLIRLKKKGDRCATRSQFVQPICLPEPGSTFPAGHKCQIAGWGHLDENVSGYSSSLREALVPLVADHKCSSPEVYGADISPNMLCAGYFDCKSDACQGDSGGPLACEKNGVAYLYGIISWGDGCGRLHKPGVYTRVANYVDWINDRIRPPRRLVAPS
Summary of the method: (§1)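 Recombinant pro-HGF (10 ng) was incubated 1 h with matriptase (1 nM), hepsin (10 nM) or HGFA (5 nM), with or without test compound. Products were immunoblotted with a polyclonal antibody detecting pro-HGF and the alpha and beta chains of active HGF. Active HGF was run as positive control.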

EBC-1 lung cancer cells [2] = assay: Cell viability, pro-HGF-mediated resistance to MET inhibitor JNJ-38877605; format: cell-based; conditions: JNJ-38877605 25 nM, pro-HGF 100 ng/ml, inhibitor 1 μM, 48 h
Summary of the method: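 EBC-1 cells pre-incubated 24 h with pro-HGF (100 ng/ml), with or without test compound (1μM), then treated with MET kinase inhibitor JNJ-38877605 (25nM). Viability read by CellTiterGlo after 48 hrs. Means±S.E.M., n=3. One-way ANOVA with Dunnett's multiple comparison test against JNJ plus pro-HGF treated cells.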

HCC827 cells = assay: Pro-HGF-mediated wound healing; format: cell-based; conditions: HCC827, inhibitor 10 μM, 24 h
Summary of the method: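 HCC827 monolayers were grown to confluence, serum-starved overnight and scratched. Cells were then pre-incubated 30 min with test compound (10 μM) and stimulated with HGF or pro-HGF for 24 h. Plates were stained with crystal violet and wound closure imaged; data average n=3.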

[3] = Mouse plasma protein binding; format: in vitro ADME
hepsin = hepsin (Homo sapiens, UniProt P05981); assay: Proteolytic processing of recombinant pro-HGF by hepsin; format: biochemical; conditions: pro-HGF 10 ng, hepsin 10 nM, one hour
hepsin, sequence (P05981 whole entry): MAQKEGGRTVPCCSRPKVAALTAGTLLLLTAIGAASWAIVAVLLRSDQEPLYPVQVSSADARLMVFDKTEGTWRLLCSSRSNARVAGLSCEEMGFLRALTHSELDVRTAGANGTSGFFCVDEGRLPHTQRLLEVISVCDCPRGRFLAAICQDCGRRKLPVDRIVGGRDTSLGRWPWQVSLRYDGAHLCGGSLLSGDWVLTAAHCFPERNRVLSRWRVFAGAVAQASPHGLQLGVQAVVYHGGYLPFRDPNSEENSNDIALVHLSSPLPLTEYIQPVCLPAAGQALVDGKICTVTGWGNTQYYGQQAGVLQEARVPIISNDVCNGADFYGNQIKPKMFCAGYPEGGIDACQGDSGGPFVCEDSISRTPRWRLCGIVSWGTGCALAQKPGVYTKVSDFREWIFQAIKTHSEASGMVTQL
Summary of the method: as §1

[4] = Tolerability in mice, daily IP for 7 days; format: in vivo
matriptase = target: T2, matriptase (Homo sapiens, UniProt Q9Y5Y6); assay: Proteolytic processing of recombinant pro-HGF by matriptase; format: biochemical; conditions: pro-HGF 10 ng, matriptase 1 nM, one hour
T2 sequence (Q9Y5Y6 1-855): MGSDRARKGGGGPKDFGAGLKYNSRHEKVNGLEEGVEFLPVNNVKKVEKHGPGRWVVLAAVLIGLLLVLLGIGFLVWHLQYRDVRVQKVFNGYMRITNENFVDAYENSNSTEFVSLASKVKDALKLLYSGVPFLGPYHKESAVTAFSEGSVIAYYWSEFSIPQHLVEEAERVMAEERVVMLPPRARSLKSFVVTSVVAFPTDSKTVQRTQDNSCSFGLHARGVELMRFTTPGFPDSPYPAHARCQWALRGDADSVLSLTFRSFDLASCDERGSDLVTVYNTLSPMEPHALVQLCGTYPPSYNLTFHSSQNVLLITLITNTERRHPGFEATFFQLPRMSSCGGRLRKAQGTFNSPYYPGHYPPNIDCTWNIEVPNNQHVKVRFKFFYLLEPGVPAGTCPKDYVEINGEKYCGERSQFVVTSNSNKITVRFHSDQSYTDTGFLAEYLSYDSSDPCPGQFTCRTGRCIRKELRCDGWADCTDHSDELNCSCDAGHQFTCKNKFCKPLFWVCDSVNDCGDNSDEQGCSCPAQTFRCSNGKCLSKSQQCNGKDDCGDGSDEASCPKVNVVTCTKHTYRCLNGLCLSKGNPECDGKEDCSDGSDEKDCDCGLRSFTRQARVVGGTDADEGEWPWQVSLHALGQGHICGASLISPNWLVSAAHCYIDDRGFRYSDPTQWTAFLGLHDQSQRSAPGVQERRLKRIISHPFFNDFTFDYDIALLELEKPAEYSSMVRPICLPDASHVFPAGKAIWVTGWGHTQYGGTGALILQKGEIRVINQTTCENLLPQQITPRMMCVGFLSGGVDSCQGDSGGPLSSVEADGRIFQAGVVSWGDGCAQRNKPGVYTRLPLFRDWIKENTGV
Summary of the method: as §1

[5] = target: T3, recombinant serine protease domain of HGFA (Homo sapiens, UniProt Q04756); assay: Fluorescent kinetic enzyme inhibition assay, HGFA; format: biochemical
T3 sequence (Q04756 408-646 limits assumed): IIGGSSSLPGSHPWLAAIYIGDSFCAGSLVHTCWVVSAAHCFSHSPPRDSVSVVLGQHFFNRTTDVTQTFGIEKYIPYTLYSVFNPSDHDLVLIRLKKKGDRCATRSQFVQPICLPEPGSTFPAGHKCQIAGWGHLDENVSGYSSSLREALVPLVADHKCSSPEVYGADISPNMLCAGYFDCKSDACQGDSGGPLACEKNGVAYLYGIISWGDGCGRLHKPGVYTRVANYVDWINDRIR

[6] = In vitro stability in mouse plasma; format: in vitro ADME
[7] = In vitro stability in human plasma; format: in vitro ADME
EBC-1 lung cancer cells [8] = conditions: previous finding; cited from earlier work
HCC827 lung cancer cells = assay: Cell viability, pro-HGF-mediated resistance to gefitinib; format: cell-based; conditions: gefitinib 20 nM, pro-HGF 100 ng/ml, inhibitor 0.1-1 μM, 72 h
Summary of the method: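 HCC827 cells (EGFR exon-19 E746–A750 deletion) were exposed to gefitinib (20 nM), with or without pro-HGF (100 ng/ml), and test compound (0.1–1 μM) as indicated. Viability was read by crystal violet staining after 72 h. Data are means ± S.E.M. of n=3–5, analysed by one-way ANOVA with Dunnett's test against cells given gefitinib plus pro-HGF.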

[9] = read-out: Thrombin IC50, chromogenic substrate S2238

Compound: Cn1cc(-c2ccc3nnc(C(F)(F)c4ccc5ncccc5c4)n3n2)cn1 [JNJ-38877605]
pro-HGF-mediated growth of H596 cells (H596 lung cancer cells): inhibited the pro-HGF-mediated growth of H596 cells

Compound: CC(=O)N[C@H]1CC(=O)NCCCC[C@@H](C(=O)N[C@@H](CCCNC(=N)N)C(=O)c2nc3ccccc3s2)NC(=O)[C@H](Cc2ccccc2)NC1=O [Compound 29, Ac-cyclo(DFK)-R- ketobenzothiazole]
AUC in mice (in words) ([1]; IP 20 mg/kg): comparable to 18

Compound: CC(=O)N[C@H]1CC(=O)NCCCC[C@@H](C(=O)N[C@@H](CCCNC(=N)N)C(=O)c2nc3ccccc3s2)NC(=O)[C@H](CC(C)C)NC1=O [Compound 18, Ac-cyclo(DLK)-R- ketobenzothiazole]
AUC in mice (in words) ([1]; IP 20 mg/kg): high | duration of compound exposure above IC50s ([1]; IP 20 mg/kg): 24 h | duration of compound exposure (detectable compound) in plasma ([1]; IP 20 mg/kg): > 24 h | inhibition of pro-HGF activation by HGFA (HGFA): did not inhibit | pro-survival activity of pro-HGF in JNJ-38877605-treated EBC-1 cells (EBC-1 lung cancer cells [2]): blocked the pro-survival activity of pro-HGF | pro-HGF-mediated wound closure (HCC827 cells): significantly inhibited | Mouse PPB (% free) [3]: 28.6 % free | inhibition of pro-HGF activation by hepsin (hepsin): potently inhibited | tolerated dose [4]: up to 20 mg/kg | inhibition of pro-HGF activation by matriptase (matriptase): potently inhibited

Compound: CC(=O)N[C@H]1CCC(=O)NCCCC[C@@H](C(=O)N[C@@H](CCCNC(=N)N)C(=O)c2nc3ccccc3s2)NC(=O)[C@H](CC(C)C)NC1=O [Compound 19, Ac-cyclo(ELK)-R- ketobenzothiazole]
duration of compound exposure (detectable compound) in plasma ([1]; IP 20 mg/kg): ≤ 8 h | half-life ([1]; mouse, plasma, ip, 20 mg/kg): < 0.5 h | pIC50 [5]: < 4.70 | pIC50 (thrombin): < 4.70 | half-life [6]: 2.62 h | Mouse PPB (% free) [3]: 6.0 % free | half-life [7]: > 4.82 h

Compound: CC(=O)N[C@H]1CCCCNC(=O)CC[C@@H](C(=O)N[C@@H](CCCNC(=N)N)C(=O)c2nc3ccccc3s2)NC(=O)[C@H](CCCNC(=N)N)NC1=O [Compound 17, Ac-cyclo(KRE)-R- ketobenzothiazole]
Mouse PPB (% free) [3]: 25.9 % free

Compound: CC(=O)N[C@H]1CCCCNC(=O)C[C@@H](C(=O)N[C@@H](CCCNC(=N)N)C(=O)c2nc3ccccc3s2)NC(=O)[C@H](CC(C)C)NC1=O [Compound 15, Ac-cyclo(KLD)-R-ketobenzothiazole]
Mouse PPB (% free) [3]: 85.3 % free

Compound: CC1CN(CC2CCN(Cc3ccccc3)CC2)C(=O)N(c2cccc(C(=N)N)c2)C1.O=C(O)C(F)(F)F (stereo not shown) [SRI31215]
HGF-mediated survival of MET-amplified cancer cells upon MET inhibition (EBC-1 lung cancer cells [8]): inhibited

Compound: CC(=O)N[C@@H](CO)C(=O)N[C@@H](CCCCN)C(=O)N[C@@H](CC(C)C)C(=O)N[C@@H](CCCNC(=N)N)C(=O)c1nc2ccc(C(=O)N[C@H](C(N)=O)C(C)C)cc2s1 [Compound 31] (Ac-SKL[X1]V-NH2)
inhibition of pro-HGF activation by HGFA (HGFA): potently inhibited | pro-survival activity of pro-HGF in JNJ-38877605-treated EBC-1 cells (EBC-1 lung cancer cells [2]): blocked the pro-survival activity of pro-HGF | pro-HGF-mediated wound closure (HCC827 cells): significantly inhibited | pro-HGF-mediated growth of H596 cells (H596 lung cancer cells): blocked the growth-promoting activity of pro-HGF | Mouse PPB (% free) [3]: 16.7 % free | pro-survival effect of pro-HGF in gefitinib-treated HCC827 cells (HCC827 lung cancer cells): blocked the pro-survival effects of pro-HGF | inhibition of pro-HGF activation by hepsin (hepsin): potently inhibited | inhibition of pro-HGF activation by matriptase (matriptase): potently inhibited

Compound: CC(=O)N[C@H]1CCCCNC(=O)CC[C@@H](C(=O)N[C@@H](CCCNC(=N)N)C(=O)c2nc3ccccc3s2)NC(=O)[C@H](CC(C)C)NC1=O [Compound 16, Ac-cyclo(KLE)-R-ketobenzothiazole]
duration of compound exposure (detectable compound) in plasma ([1]; IP 20 mg/kg): ≤ 8 h | Mouse PPB (% free) [3]: 18.4 % free

Compound: CC(=O)N[C@H]1CC(=O)NCCCC[C@@H](C(=O)N[C@@H](CCCNC(=N)N)C(=O)c2nc3ccccc3s2)NC(=O)CNC1=O [Compound 22, Ac-cyclo(DGK)-R- ketobenzothiazole]
pIC50 (thrombin; [9]): < 4.70

Compound: N=C(N)Nc1ccc(C(=O)Oc2ccc3cc(C(=N)N)ccc3c2)cc1 [Nafamostat]
pro-HGF-mediated growth of H596 cells (H596 lung cancer cells): inhibited the pro-HGF-mediated growth of H596 cells

Further lines, results first:

pIC50 (thrombin; [9]): < 4.70
Compound: CC(=O)N[C@H]1CC(=O)NCCCC[C@@H](C(=O)N[C@@H](CCCNC(=N)N)C(=O)c2nc3ccccc3s2)NC(=O)[C@H](CC(N)=O)NC1=O [Compound 25, Ac-cyclo(DNK)-R- ketobenzothiazole]

pIC50 (thrombin; [9]): < 4.70
Compound: CC(=O)N[C@H]1CC(=O)NCCCC[C@@H](C(=O)N[C@@H](CCCNC(=N)N)C(=O)c2nc3ccccc3s2)NC(=O)[C@H](CCC(N)=O)NC1=O [Compound 26, Ac-cyclo(DQK)-R- ketobenzothiazole]

pIC50 (thrombin; [9]): < 4.70
Compound: CC(=O)N[C@H]1CC(=O)NCCCC[C@@H](C(=O)N[C@@H](CCCNC(=N)N)C(=O)c2nc3ccccc3s2)NC(=O)[C@H](C)NC1=O [Compound 23, Ac-cyclo(DAK)-R- ketobenzothiazole]

pIC50 (thrombin; [9]): < 4.70
Compound: CC(=O)N[C@H]1CC(=O)NCCCC[C@@H](C(=O)N[C@@H](CCCNC(=N)N)C(=O)c2nc3ccccc3s2)NC(=O)[C@H](Cc2ccc(O)cc2)NC1=O [Compound 30, Ac-cyclo(DYK)-R- ketobenzothiazole]

pIC50 (thrombin; [9]): < 4.70
Compound: CC(=O)N[C@H]1CC(=O)NCCCC[C@@H](C(=O)N[C@@H](CCCNC(=N)N)C(=O)c2nc3ccccc3s2)NC(=O)[C@H](C(C)C)NC1=O [Compound 24, Ac-cyclo(DVK)-R- ketobenzothiazole]

pIC50 (thrombin; [9]): < 4.70
Compound: CC(=O)N[C@H]1CC(=O)NCCCC[C@@H](C(=O)N[C@@H](CCCNC(=N)N)C(=O)c2nc3ccccc3s2)NC(=O)[C@H]([C@@H](C)O)NC1=O [Compound 27, Ac-cyclo(DTK)-R- ketobenzothiazole]
